Screening results from PubChem BioAssay.
A selection: hits, their analogues and other compounds. The true share with any hit is near 2.2%.
Mcl1 Bid PPI = Mcl-1/Bid interaction inhibition; Q07820; TR-FRET Mcl-1/Bid-Dy647 peptide binding, 1536-well; inhibition, % at 21.7 µM; 220,000 tested, 0.97% active; AID 1021;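 active = compounds that cut the binding signal by more than half at the single screening dose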;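 also: His-tagged Mcl-1 with europium anti-His antibody binding Bid BH3 peptide; 0% = Mcl-1 plus peptide wells and 100% = peptide-only wells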
Target sequence (Q07820 whole entry, looked up): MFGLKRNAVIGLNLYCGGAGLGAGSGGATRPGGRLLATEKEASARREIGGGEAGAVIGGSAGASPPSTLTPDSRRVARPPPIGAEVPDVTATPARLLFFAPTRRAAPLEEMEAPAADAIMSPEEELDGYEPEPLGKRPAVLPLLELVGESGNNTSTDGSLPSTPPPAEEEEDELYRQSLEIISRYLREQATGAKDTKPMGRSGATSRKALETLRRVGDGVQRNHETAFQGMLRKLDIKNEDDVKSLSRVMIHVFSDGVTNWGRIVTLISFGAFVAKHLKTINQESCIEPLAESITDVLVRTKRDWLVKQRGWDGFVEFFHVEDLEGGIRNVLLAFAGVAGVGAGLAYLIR
Mcl1-Noxa inh = Mcl-1/Noxa interaction inhibition | 220,000 tested, 1.5% active | AID 1022 | Q07820 | TR-FRET Mcl-1/Noxa peptide binding, 2 h | inhibition, % at 21.7 µM;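 active = compounds that cut the protein-peptide binding signal by more than 50% relative to plate controls in a single-dose test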;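 also: His-tagged Mcl-1 with rhodamine Noxa BH3 peptide and terbium anti-His antibody; 0% = Mcl-1 plus Noxa peptide wells and 100% = peptide-only wells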
EBV gp42 inh = blocks Epstein-Barr virus glycoprotein 42 binding; Q1HVG2; Fluorescence polarization binding assay, mP read-out; inhibition, % (tested at 21.74 µM); 220,000 tested, 0.42% active; in the data active = inhibition above about 50%
MCL1 BIM primary = MCL1-BIM-BH3 interaction inhibition (human); inhibition, % at 10.9 µM; GST-MCL1 / FITC-Bim-BH3 fluorescence polarization; Q07820; 320,000 tested, 0.68% active;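 active = inhibition above the mean inhibition of all tested compounds plus 3 SD, set per campaign, cut at about 40% in these data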;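 also: 0% = DMSO wells and 100% = unlabeled Bim-BH3 peptide control; higher means more loss of mP so more displacement of Bim peptide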
RBBP9 inhibitor = inhibitors of human serine hydrolase RBBP9 | O75884 | 220,000 tested, 0.2% active | inhibition, % at 7.94 µM | recombinant RBBP9, FP-Rh probe fluorescence polarization;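 active = inhibition above the campaign mean of all tested compounds plus 3 SD, cut at about 14% in these data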;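 also: plate controls were DMSO wells with RBBP9 for no effect and wells lacking RBBP9 protein for full effect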
Target sequence (O75884 whole entry, looked up): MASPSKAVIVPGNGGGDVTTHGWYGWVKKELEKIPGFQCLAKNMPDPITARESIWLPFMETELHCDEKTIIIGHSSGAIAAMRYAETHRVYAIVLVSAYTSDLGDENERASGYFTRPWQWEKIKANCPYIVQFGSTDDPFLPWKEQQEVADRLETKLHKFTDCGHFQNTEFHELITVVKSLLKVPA
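Assay system: recombinant human RBBP9; Reagent: Serine-hydrolase probe FP-Rh, 375 nM pre-mixing; Doses: 7.94 µM single dose, 0.794% DMSO; Incubation: 30 min then 45 min, 25 °C; Detection: fluorescence polarization (mP), excitation 525 nm, emission 598 nm; Evaluation: percent inhibition from mP, scaled between DMSO and no-protein wells.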
Mcl-1 Bim block = human Bim-Mcl-1 interaction inhibition | Bead-based flow cytometry, Bim peptide-Mcl-1 binding | 190,000 tested, 0.1% active | AID 1009 | inhibition, % at 10 µM | Q07820; in the data active = inhibition above about 40%;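 also: 0% = no compound tracer wells and 100% = peptide blocker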
* marks the source's active call; other numbers are inactive results; / = no result shown.

SMILES | Mcl1 Bid PPI | Mcl1-Noxa inh | EBV gp42 inh | MCL1 BIM primary | RBBP9 inhibitor | Mcl-1 Bim block
CCC(/C=C1\Sc2ccc(OC)cc2N1CC)=C\c1sc2ccc(OC)cc2[n+]1CCCS(=O)(=O)[O-] | -35 | 36 | -2 | 13 | -64 | 5
COc1ccccc1C(NC(C)=O)c1cc(Cl)c2cccnc2c1O (configuration not stated) | / | / | / | -2 | / | /
CCc1nnc(NS(=O)(=O)c2ccc(NC(=S)NC(=O)/C=C/c3ccc(OC)cc3)cc2)s1 | -17 | 50 | -3 | 4 | -8 | 0
CCc1ccc2nc3sc(C(=O)N4CCc5ccccc54)c(N)c3cc2c1 | 1 | 12 | 159* | -2 | -4 | -2
O=C(CSc1nc(-c2ccc(F)cc2)nc2c1Cc1ccccc1O2)Nc1cccc(C(=O)O)c1 | 46 | -53 | 71* | / | -11 | 0
CCOC(=O)CC(=O)CSc1nc2ccc(OC)cc2cc1C | -15 | 12 | 0 | 47* | -7 | 0
O=C(c1cccc(C(=O)N2CCN(c3ncccn3)CC2)c1)N1CCN(c2ncccn2)CC1 | -10 | -15 | -12 | 3 | 2 | -6
COc1cccc(CN2CCSCC2)c1 | 62* | 41 | -9 | 0 | 0 | 0
O=C(O)CC(SCc1ccc(C(=O)O)o1)C(=O)O (configuration not stated) | 53* | 14 | -6 | 3 | -7 | -4
Cc1ccc(-c2cc(C(=O)NC3=NCCS3)c3cc(Br)ccc3n2)o1 | 51* | 102* | -15 | 24 | -8 | 8
CN(CC(=O)Nc1ccccc1Cl)C(=O)Cn1cc(C(F)(F)F)ccc1=O | / | / | / | -12 | / | /
O=C1COc2ccc(C(=O)COC(=O)c3cc(S(=O)(=O)NCc4ccccc4)ccc3O)cc2N1 | -32 | 11 | -19 | -3 | -6 | /
C=C(C)CN1CCN(c2ccc(N3C(=O)CCCC3=O)cc2[N+](=O)[O-])CC1 | 4 | -8 | -17 | 8 | 2 | 1
COCCCNC(=O)c1ccc(S(=O)(=O)c2ccc(Cl)cc2)c(NC(C)=O)c1 | / | / | / | 7 | / | /
COCCNC(=O)C(c1ccc(C)cc1)N(C(=O)CCC(=O)Nc1ccccn1)c1ccc(C)cc1 (configuration not stated) | / | / | / | -2 | / | /
Cc1cc(O)c(C=O)c2c1C(=O)Oc1c(CO)c(O)c3c(c1O2)C(O)OC3=O (configuration not stated) | 40 | 53* | -1 | 103* | 32* | 1
CN(CCO)c1nc(N)c2c(N)nc3c(c2c1C#N)CC(=O)N3Cc1cccs1 | -19 | 36 | 6 | 41* | 0 | 6
NS(=O)(=O)c1cc(C(=O)N=Nc2c(O)[nH]c3ccccc23)ccc1Cl | -1 | 51* | 0 | 8 | -17 | /
CC1(OC(=O)C2CCCC2)C(=O)C=C2C=C(c3ccsc3)N(CC3CC3)C=C2C1=O (configuration not stated) | -82 | 8 | -15 | 31 | / | /
O=C(CSc1nnc(SCc2ccccc2)s1)N/N=C/C=C/c1ccccc1[N+](=O)[O-] | 9 | 10 | -5 | 18 | -10 | -6
COc1ccc2c(C=Nc3c(C)n(C)n(-c4ccccc4)c3=O)c(O)n(Cc3ccco3)c(=O)c2c1 | -13 | 12 | 78* | -8 | 1 | 2
CC(C)CC(=O)Nc1ccc2c(c1)nc(CCN1CCOCC1)n2C | / | / | / | 8 | / | /
Cc1c(O)cc2c(c1O)C(=O)CC(c1ccc(O)cc1)O2 (configuration not stated) | 65* | 86* | 17 | 18 | -6 | 1
CN1N=C(C(=O)N2CCCC(C(=O)c3cccc(C(F)(F)F)c3)C2)CCC1=O (configuration not stated) | -19 | 16 | 1 | 0 | -4 | 48*
CCc1nnc(NS(=O)(=O)c2ccc(NC(=S)NC(=O)/C=C/c3ccc(C(C)C)cc3)cc2)s1 | 100* | / | 42 | 12 | -26 | -4
SMILES | Mcl1 Bid PPI | Mcl1-Noxa inh | EBV gp42 inh | MCL1 BIM primary | RBBP9 inhibitor | Mcl-1 Bim block
CCOc1ccc(C2CC(c3c(O)c4ccccc4oc3=O)=NN2c2ccccc2)cc1OC (configuration not stated) | -45 | 12 | 141* | -73 | -4 | 0
O=C(O)c1cc(N2C(=O)C3CC=CCC3C2=O)ccc1NCc1cccnc1 (configuration not stated) | -53 | 9 | -15 | 10 | 4 | 1
N#Cc1c(-c2ccco2)cc(C2CC2)nc1N | -3 | 13 | -13 | -7 | -5 | 3
CC[C@H](C)/C=C(C)/C=C/C1=CC2=CC(=O)[C@]3(C)OC(=O)[C@@H](C(C)=O)[C@@H]3C2=CO1 | -13 | 4 | 17 | 47* | 2 | 1
COC(=O)c1ccc(OCCCCN2CC(C)OC(C)C2)cc1 (configuration not stated) | 52* | 32 | -3 | -11 | 3 | -1
O=C(O)c1cc(-c2ccco2)nc2ccccc12 | -33 | 36 | -19 | 46* | -7 | -3
Cc1ccc(C2C(C#N)=C(N)Oc3cc4c(cc32)OCO4)cc1 (configuration not stated) | -26 | 17 | 3 | -6 | -4 | -2
O=C(Nc1ccccc1F)C(=Cc1sc(N2CCOCC2)nc1-c1ccccc1)C(=O)Nc1ccccc1F | 2 | 7 | 62* | -15 | -5 | -8
COc1ccccc1CNC(=O)COC(=O)c1cnccn1 | -13 | -13 | -1 | -1 | -8 | -1
Cc1nc(NCc2ccc3c(c2)OCO3)c2nnn(Cc3ccccc3)c2n1 | 33 | -2 | -15 | -6 | -3 | -3
O=C(CCC(=O)c1ccc(Oc2ccccc2)cc1)Nc1cccc(Cl)c1 | 98* | 7 | 3 | -7 | -3 | -9
C=CCNC(=S)NNC(=O)c1ccc([N+](=O)[O-])cc1 | -13 | 68* | -3 | 16 | -4 | 0
OCCCc1nc2n(n1)C(c1ccccc1)C=C(c1ccccc1)N2 (configuration not stated) | -26 | 7 | 24 | 28 | -6 | -1
O=C(CN1CCN(c2ccccn2)CC1)N1c2ccccc2CCc2ccccc21 | 55* | 22 | 2 | 8 | -11 | -3
COc1ccc(C)cc1N(C(=O)COc1cccc(F)c1)c1nc2ccccc2s1 | -26 | 11 | -26 | 1 | -6 | -2
Cc1ccc(-c2nc3c(c(=O)[nH]c(=O)n3Cc3ccccc3)n2C)o1 | 38 | 97* | 10 | / | -4 | 0
Cc1nc2nc[nH]n2c(=O)c1NS(=O)(=O)c1ccc(F)cc1 | 1 | 25 | -5 | 2 | -4 | 0
Cc1ccccc1/C=N/N1CCN(c2ccccc2)CC1 | 8 | 8 | 1 | 4 | -7 | 0
Cc1cc(C(=O)N/N=C/c2cc(N=Nc3ccccc3)ccc2O)n[nH]1 | 25 | 95* | 18 | 27 | 1 | 0
Cc1ccc(-c2cc(-c3ccccc3)c(C#N)c(N)n2)o1 | 19 | 65* | 13 | 26 | -6 | -4
Cc1ccc(CNC(=O)CN(C)C2=NS(=O)(=O)c3ccccc32)cc1 | / | / | / | -1 | / | /
Fc1ccc(NC(=S)N/N=C/c2cccc(Br)c2)c(F)c1 | 97* | -1 | -3 | 3 | -7 | -2
O=C(CCC(=O)N1CCSc2ccccc21)NC1CCCCC1 | / | / | / | 4 | / | /
COCCn1c(=O)[nH]c2cc(C(=O)NCCc3ccc(OC)c(OC)c3)ccc2c1=O | -10 | 12 | 50* | 7 | 1 | -2
